The values below come from ChEMBL document CHEMBL3758148, “4-Phenylpyridin-2-one Derivatives: A Novel Class of Positive Allosteric Modulator of the M1 Muscarinic Acetylcholine Receptor” (J Med Chem, 2016).

Assay [1] has as its target T1, Muscarinic acetylcholine receptor M1 (Homo sapiens) (UniProt P11229).
T1 sequence (whole entry): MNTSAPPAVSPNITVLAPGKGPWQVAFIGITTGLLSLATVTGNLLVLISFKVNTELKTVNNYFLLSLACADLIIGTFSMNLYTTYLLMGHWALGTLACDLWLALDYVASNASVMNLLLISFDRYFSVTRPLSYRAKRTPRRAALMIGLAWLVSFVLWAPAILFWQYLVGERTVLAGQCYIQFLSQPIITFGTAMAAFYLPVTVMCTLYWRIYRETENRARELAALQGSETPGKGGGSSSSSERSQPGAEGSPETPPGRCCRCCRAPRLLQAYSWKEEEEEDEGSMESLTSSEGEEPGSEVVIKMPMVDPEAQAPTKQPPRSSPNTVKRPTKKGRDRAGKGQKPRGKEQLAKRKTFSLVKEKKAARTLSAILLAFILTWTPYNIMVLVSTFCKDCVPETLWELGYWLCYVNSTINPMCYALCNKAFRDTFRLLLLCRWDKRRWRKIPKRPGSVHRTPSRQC
Description: Positive allosteric modulation of human muscarinic M1 receptor expressed in CHO Flp-In cells assessed as functional cooperativity with acetylcholine measured as IP1 accumulation after 1 hr by HTRF method. It counts as cell-based. A digest of the protocol: (§1)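 Suspended Flp-In CHO cells stably expressing hM1, stimulated at 10⁶ cells/ml in HEPES buffer with 50 mM LiCl, pH 7.4, using increasing ACh with or without increasing modulator, 1 h at 37 °C, 5% CO2. IP1 read by HTRF (665/590 nm ratio). Curves fitted globally to the operational model of allosterism, with KB fixed from binding. Mean ± SEM, ≥3 experiments in duplicate.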

Assay [2] has as its target T1, Muscarinic acetylcholine receptor M1 (Homo sapiens). Description: Allosteric agonist activity at human muscarinic M1 receptor expressed in CHO Flp-In cells assessed as intrinsic activity measured as IP1 accumulation after 1 hr by HTRF method. It counts as functional, cell-based. A digest of the protocol: as §1
Assay [3] shares this target. The assay can be described thus: Displacement of [3H]NMS from human muscarinic M1 receptor expressed in CHO Flp-In cells after 1 hr by microbeta liquid scintillation counting-based radioligand binding assay. It counts as cell-based. A digest of the protocol:
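Intact adherent Flp-In CHO cells expressing hM1 (10⁴ cells/well), incubated with 0.2 nM [3H]NMS, varying ACh and modulator in HEPES-buffered saline pH 7.4 for 1 h at 37 °C. Washed with ice-cold 0.9% NaCl, then scintillation counted. Fitted to an allosteric ternary complex model with [3H]NMS KA 0.2 nM. Mean ± SEM, ≥3 experiments in duplicate.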

Regarding `COC(=O)c1ccc(COc2ccccc2-c2ccn([C@H]3CCCC[C@@H]3O)c(=O)c2)cc1` (racemic), in assay [1], the log(activity) is 0.96. Moreover, in assay [2], the Intrinsic activity was 0.54 and the log(IA) is -0.26. In assay [3], this compound had a Kb of 87 µM and a pKb of 4.06.

On to `COc1cccc(COc2ccccc2-c2ccn([C@H]3CCCC[C@@H]3O)c(=O)c2)c1` (racemic), for which, in assay [1], the log(activity) turned out to be 0.84. For the same compound, in assay [2], the Intrinsic activity worked out at 1.45 and the log(IA) was found to be 0.16. Moreover, in assay [3], the Kb turned out to be 65 µM and the pKb is 4.19.

Consider `Cn1cc(-c2ccc(CNc3ccccc3-c3ccn([C@H]4CCCC[C@@H]4O)c(=O)c3)cc2)cn1` (racemic), for which, in assay [1], the log(activity) stood at 1.44. In assay [2], the Intrinsic activity was 0.44 and the log(IA) was -0.36. In assay [3], the Kb came out at 66 µM and the pKb came to 4.18.

Consider `CCCn1cc(-c2ccc(COc3ccccc3-c3ccn([C@H]4CCCC[C@@H]4O)c(=O)c3)cc2)cn1` (racemic), for which, in assay [1], the log(activity) was determined as 1.78. In assay [2], the Intrinsic activity worked out at 0.3 and the log(IA) is -0.52. Further, in assay [3], the Kb turned out to be 23 µM and the negative-log Kb (pKb) was determined as 4.64.

Consider `O=c1cc(-c2ccccc2OCc2ccc(-c3ccccc3)cc2)ccn1[C@H]1CCCC[C@@H]1O` (racemic), for which the log(activity) in assay [1] came out at 1.09. In assay [2], the Intrinsic activity came out at 1.38 and the log(IA) is 0.14. In assay [3], this compound gave a Kb of 10 µM and a pKb of 4.99.

On to `O=c1cc(-c2ccccc2OCc2ccc(-c3ncco3)cc2)ccn1[C@H]1CCCC[C@@H]1O` (racemic), for which the log(activity) in assay [1] was 1.61. Moreover, in assay [2], the Intrinsic activity worked out at 0.57 and the log(IA) was -0.24. For the same compound, in assay [3], the Kb was 28 µM and the pKb turned out to be 4.56.

For `O=c1cc(-c2ccccc2OCc2ccc(-c3cncnc3)cc2)ccn1[C@H]1CCCC[C@@H]1O` (racemic), the log(activity) in assay [1] was 1.34. Besides, in assay [2], the Intrinsic activity stood at 0.16 and the log(IA) is -0.8. In assay [3], the Kb was determined as 35 µM and the pKb turned out to be 4.45.

Regarding `O=c1cc(-c2ccccc2NCc2ccc(-c3cccnc3)cc2)ccn1[C@H]1CCCC[C@@H]1O` (racemic), the log(activity) in assay [1] is 0.47. In assay [2], the Intrinsic activity came out at 0.74 and the log(IA) was -0.13. In assay [3], the Kb is 21 µM and the pKb amounted to 4.67.

As to `N#Cc1ccc(COc2ccccc2-c2ccn([C@H]3CCCC[C@@H]3O)c(=O)c2)cc1` (racemic), the log(activity) in assay [1] is 0.49. Also, in assay [2], the Intrinsic activity was 0.19 and the log(IA) is -0.73. Also, in assay [3], the Kb is 14 µM and the pKb was 4.85.

`O=c1cc(-c2ccccc2OCc2ccc(-c3cn[nH]c3)cc2)ccn1[C@H]1CCCC[C@@H]1O` (racemic): the log(activity) in assay [1] came to 0.68. Also, in assay [2], the Intrinsic activity was determined as 1.1 and the log(IA) was 0.04. In addition, in assay [3], the Kb is 28 µM and the pKb was 4.56.

Regarding `O=c1cc(-c2ccccc2OCc2ccc(-c3cccnc3)cc2)ccn1[C@H]1CCCC[C@@H]1O` (racemic), the log(activity) in assay [1] worked out at 1.29. In assay [2], the Intrinsic activity was found to be 0.38 and the log(IA) was -0.42. In assay [3], this compound showed a Kb of 19 µM and a pKb of 4.72.

As to `O=c1cc(-c2ccccc2OCc2ccc(-c3ccncc3)cc2)ccn1[C@H]1CCCC[C@@H]1O` (racemic), in assay [1], the log(activity) came out at 1.01. For the same compound, in assay [2], the Intrinsic activity was determined as 0.43 and the log(IA) is -0.37. In assay [3], this compound yielded a Kb of 11 µM and a pKb of 4.95.

For the compound `O=c1cc(-c2ccccc2OCc2ccc(F)cc2)ccn1[C@H]1CCCC[C@@H]1O` (racemic), in assay [1], the log(activity) is 1.15. In assay [2], the Intrinsic activity worked out at 1 and the log(IA) was 0. In assay [3], this compound registered a Kb of 60 µM and a pKb of 4.22.

For `COc1ccc(COc2ccccc2-c2ccn([C@H]3CCCC[C@@H]3O)c(=O)c2)cc1` (racemic), in assay [1], the log(activity) amounted to 0.8. In assay [2], the Intrinsic activity was 0.08 and the log(IA) is -1.1. In assay [3], this compound came in with a Kb of 52 µM and a pKb of 4.28.

As to `Cn1cc(-c2ccc(COc3ccccc3-c3cc(=O)n([C@H]4CCCC[C@@H]4O)cn3)cc2)cn1` (racemic), the log(activity) in assay [1] is 2.75. In assay [2], the Intrinsic activity worked out at 2.51 and the log(IA) worked out at 0.4. In assay [3], this compound came in with a Kb of 13 µM and a pKb of 4.88.

Regarding `COC(=O)c1cccc(COc2ccccc2-c2ccn([C@H]3CCCC[C@@H]3O)c(=O)c2)c1` (racemic), the log(activity) in assay [1] amounted to 0.52. In assay [2], the Intrinsic activity was determined as 0.15 and the log(IA) was -0.82. For the same compound, in assay [3], the Kb came to 100 µM and the pKb turned out to be 3.99.

Consider `Cn1cc(-c2ccc(COc3ccccc3-c3ccn([C@H]4CCCC[C@@H]4O)c(=O)c3)c(F)c2)cn1` (racemic), for which, in assay [1], the log(activity) was 1.93. Moreover, in assay [2], the Intrinsic activity was found to be 0.43 and the log(IA) was -0.37. In assay [3], this compound gave a Kb of 31 µM and a pKb of 4.51.

On to `O=c1cc(-c2ccccc2OCc2ccc(-c3cnn(CC4CC4)c3)cc2)ccn1[C@H]1CCCC[C@@H]1O` (racemic), for which the log(activity) in assay [1] was 0.58. Moreover, the log(IA) in assay [2] is -3. In addition, in assay [3], the Kb was 7 µM and the pKb amounted to 5.13.

As for `O=c1cc(-c2ccccc2OCc2ccc(-c3cnn(C4CCCCC4)c3)cc2)ccn1[C@H]1CCCC[C@@H]1O` (racemic), the log(activity) in assay [1] was found to be 0.63. Further, in assay [2], the Intrinsic activity amounted to 0.51 and the log(IA) was -0.29. In assay [3], this compound gave a Kb of 2 µM and a pKb of 5.67.

As for `O=c1cc(-c2ccccc2OCc2cccc(C(F)(F)F)c2)ccn1[C@H]1CCCC[C@@H]1O` (racemic), the log(activity) in assay [1] was 0. Moreover, in assay [2], the Intrinsic activity came to 1.02 and the log(IA) was found to be 0.01. In assay [3], this compound yielded a Kb of 30 µM and a pKb of 4.53.

For `CC(C)n1cc(-c2ccc(COc3ccccc3-c3ccn([C@H]4CCCC[C@@H]4O)c(=O)c3)cc2)cn1` (racemic), the log(activity) in assay [1] was 1.93. Also, in assay [2], the Intrinsic activity stood at 0.47 and the log(IA) is -0.33. In assay [3], this compound displayed a Kb of 27 µM and a pKb of 4.57.

In the case of `O=c1cc(-c2ccccc2OCc2ccccc2F)ccn1[C@H]1CCCC[C@@H]1O` (racemic), the log(activity) in assay [1] was 0.62. For the same compound, in assay [2], the Intrinsic activity was 0.44 and the log(IA) is -0.36. Also, in assay [3], the Kb was determined as 30 µM and the pKb was 4.52.

For `O=C(O)c1cccc(COc2ccccc2-c2ccn([C@H]3CCCC[C@@H]3O)c(=O)c2)c1` (racemic), in assay [1], the log(activity) is 1.08. In assay [2], the Intrinsic activity came out at 0.2 and the log(IA) is -0.69. In assay [3], this compound displayed a Kb of 91 µM and a pKb of 4.04.

Regarding `O=c1cc(-c2ccccc2OCc2cccc(F)c2)ccn1[C@H]1CCCC[C@@H]1O` (racemic), the log(activity) in assay [1] is 0.85. In addition, in assay [2], the Intrinsic activity is 0.78 and the log(IA) is -0.11. In assay [3], the Kb is 41 µM and the pKb worked out at 4.38.

With `O=c1cc(-c2ccccc2OCc2ccc(-c3nccs3)cc2)ccn1[C@H]1CCCC[C@@H]1O` (racemic), the log(activity) in assay [1] stood at 0.8. In addition, in assay [2], the Intrinsic activity amounted to 0.45 and the log(IA) was -0.35. For the same compound, in assay [3], the Kb was determined as 11 µM and the pKb stood at 4.96.

As to `O=C(O)c1ccc(COc2ccccc2-c2ccn([C@H]3CCCC[C@@H]3O)c(=O)c2)cc1` (racemic), the log(activity) in assay [1] was determined as 0.92. Also, the log(IA) in assay [2] is -1.24. In assay [3], this compound gave a pKb of 3.88.

Consider `Cn1cc(-c2ccc(COc3ccccc3-c3ccn([C@H]4CCCC[C@@H]4O)c(=O)c3)cn2)cn1` (racemic), for which, in assay [1], the log(activity) came out at 2.15. Further, the log(IA) in assay [2] is -3. In assay [3], this compound yielded a Kb of 32 µM and a pKb of 4.5.

For the compound `NC(=O)c1cccc(COc2ccccc2-c2ccn([C@H]3CCCC[C@@H]3O)c(=O)c2)c1` (racemic), in assay [1], the log(activity) came to 0.87. In assay [2], the log(IA) was -3. In addition, in assay [3], the Kb came to 91 µM and the pKb stood at 4.04.

On to `CCCCn1cc(-c2ccc(COc3ccccc3-c3ccn([C@H]4CCCC[C@@H]4O)c(=O)c3)cc2)cn1` (racemic), for which the log(activity) in assay [1] was 0.75. For the same compound, in assay [2], the Intrinsic activity came out at 0.5 and the log(IA) is -0.3. In assay [3], the Kb is 14 µM and the pKb is 4.86.

Broadly, the pKb is the Kb on a negative log10 scale, so that one unit is a factor of ten. Higher therefore signals a low Kb.
